Results on 3 compounds are retold here after ChEMBL document CHEMBL4715684, “Computer-aided discovery of phenylpyrazole based amides as potent S6K1 inhibitors” (RSC Med Chem, 2020).

For data set [1], the target named is Ribosomal protein S6 kinase beta-1 (Homo sapiens, UniProt P23443). Description: Inhibition of human S6K1 using KKRNRTLTK peptide substrate by radiometric assay.
The nature of data set [2]: Half life in Sprague-Dawley rat at 1 mg/kg, iv measured upto 8 hrs by LC/MS/MS analysis. In kind it is ADME, organism-based. Particulars: in vivo. A digest of the protocol:
(§1)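 Sprague Dawley rats were dosed with compound in a generic formulation at 1 mg mL-1, either 1 mg kg-1 iv into the femoral vein or 2 mg kg-1 by oral gavage. Blood was drawn at 5, 15, 30 min and 1, 2, 4, 6, 8 h into EDTA, and plasma was obtained by centrifugation. Plasma was precipitated with acetonitrile containing internal standard, then analysed by C18 LC-MS/MS (positive MRM) against internal-standard peak areas. Data were fitted with an IV bolus model.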

Data set [3] can be described thus: Volume of distribution in Sprague-Dawley rat at 1 mg/kg, iv measured upto 8 hrs by LC/MS/MS analysis. In kind it is ADME, organism-based. The note with it: in vivo. A digest of the protocol:
as §1

A short description of data set [4]: Clearance in Sprague-Dawley rat at 1 mg/kg, iv measured upto 8 hrs by LC/MS/MS analysis. Particulars: in vivo. Format: ADME, organism-based. A digest of the protocol:
as §1

Data set [5] is described as follows: AUC in Sprague-Dawley rat at 1 mg/kg, iv measured upto 8 hrs by LC/MS/MS analysis. The note with it: in vivo. Further details: route intravenous, dose 1 mg/kg, time <=8. Format: ADME, organism-based. A digest of the protocol:
as §1

Data set [6] can be described thus: Cmax in Sprague-Dawley rat at 2 mg/kg, po measured upto 8 hrs by LC/MS/MS analysis. Also on record: route oral, dose 2 mg/kg, time <=8. Particulars: in vivo. In kind it is ADME, organism-based. An outline of the steps:
as §1

Data set [7] in a line: Oral bioavailability in Sprague-Dawley rat at 2 mg/kg measured upto 8 hrs by LC/MS/MS analysis. In kind it is ADME, organism-based. Particulars: in vivo. An outline of the steps: as §1
Data set [8] is described as follows: Metabolic stability in human liver microsomes assessed as half life. In kind it is ADME, Microsome. An outline of the steps:
(§2)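 Half-life in human or rat liver microsomes, reported as the mean of three experiments with errors within 30% of the mean.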

Data set [9] is described as follows: Metabolic stability in rat liver microsomes assessed as half life. In kind it is ADME, Microsome. An outline of the steps:
as §2
Background: Liver microsomes are a subcellular fraction often used to study metabolism.

The target in a further data set is T1, CYP1A2 (Homo sapiens, UniProt P05177).
T1 sequence (P05177 whole entry): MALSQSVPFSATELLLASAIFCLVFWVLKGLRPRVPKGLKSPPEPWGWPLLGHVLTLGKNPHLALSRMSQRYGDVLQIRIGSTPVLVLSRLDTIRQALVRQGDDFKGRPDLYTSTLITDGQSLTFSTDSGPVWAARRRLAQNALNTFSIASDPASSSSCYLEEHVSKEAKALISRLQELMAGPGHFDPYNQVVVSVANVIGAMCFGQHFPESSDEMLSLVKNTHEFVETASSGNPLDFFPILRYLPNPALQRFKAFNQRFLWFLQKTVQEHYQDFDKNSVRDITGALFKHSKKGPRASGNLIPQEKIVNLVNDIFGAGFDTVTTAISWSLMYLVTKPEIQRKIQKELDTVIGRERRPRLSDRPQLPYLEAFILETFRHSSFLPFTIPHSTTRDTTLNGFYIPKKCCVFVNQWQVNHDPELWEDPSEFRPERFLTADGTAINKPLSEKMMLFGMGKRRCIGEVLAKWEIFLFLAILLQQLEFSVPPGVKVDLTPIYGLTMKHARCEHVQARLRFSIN
The data set can be described thus: Inhibition of human CYP1A2 using phenacetin as substrate at 10 uM by cocktail inhibition assay. Format: ADME. The note with it: probe phenacetin. A digest of the protocol:
(§3)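 Cocktail P450 assay measuring marker metabolism with and without 10 µM test compound: CYP1A2 phenacetin […] to acetaminophen, CYP2C9 tolbutamide to hydroxytolbutamide, CYP2D6 bufuralol to […], CYP3A4 midazolam to 1'-hydroxymidazolam. Each substrate was at about its Km. Isoform-specific inhibitors were run as system controls. Values are means of three experiments, with errors within 30% of the mean.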

Another data set concerns the target CYP2C9 (Homo sapiens, UniProt P11712). Description: Inhibition of human CYP2C9 using tolubutamide as substrate at 10 uM by cocktail inhibition assay. In kind it is ADME. Particulars: probe tolubutamide. An outline of the steps:
as §3

The next data set concerns the target CYP2D6 (Homo sapiens, UniProt P10635). Description: Inhibition of human CYP2D6 using bufuralol as substrate at 10 uM by cocktail inhibition assay. Particulars: probe bufuralol. In kind it is ADME. An outline of the steps: as §3
The target of the next data set is CYP3A4 (Homo sapiens, UniProt P08684). Description: Inhibition of human CYP3A4 using midazolam as substrate at 10 uM by cocktail inhibition assay. Format: ADME. The note with it: probe midazolam. An outline of the steps: as §3
CYP3A4, sequence (P08684 whole entry): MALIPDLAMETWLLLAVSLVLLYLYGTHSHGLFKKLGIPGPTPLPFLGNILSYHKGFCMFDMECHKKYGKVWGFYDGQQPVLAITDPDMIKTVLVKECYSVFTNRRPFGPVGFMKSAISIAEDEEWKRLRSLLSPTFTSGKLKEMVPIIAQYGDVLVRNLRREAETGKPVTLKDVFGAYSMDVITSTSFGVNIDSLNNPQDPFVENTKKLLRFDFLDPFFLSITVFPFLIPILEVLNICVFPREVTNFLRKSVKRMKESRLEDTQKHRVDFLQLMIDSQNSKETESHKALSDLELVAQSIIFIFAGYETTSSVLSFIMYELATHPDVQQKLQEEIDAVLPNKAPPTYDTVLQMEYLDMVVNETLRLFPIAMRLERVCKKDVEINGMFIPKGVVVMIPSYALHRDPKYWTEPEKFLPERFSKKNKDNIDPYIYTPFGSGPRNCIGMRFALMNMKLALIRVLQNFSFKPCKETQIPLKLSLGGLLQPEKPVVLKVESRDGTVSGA

Ribosomal protein S6 kinase beta-1, sequence (P23443 whole entry): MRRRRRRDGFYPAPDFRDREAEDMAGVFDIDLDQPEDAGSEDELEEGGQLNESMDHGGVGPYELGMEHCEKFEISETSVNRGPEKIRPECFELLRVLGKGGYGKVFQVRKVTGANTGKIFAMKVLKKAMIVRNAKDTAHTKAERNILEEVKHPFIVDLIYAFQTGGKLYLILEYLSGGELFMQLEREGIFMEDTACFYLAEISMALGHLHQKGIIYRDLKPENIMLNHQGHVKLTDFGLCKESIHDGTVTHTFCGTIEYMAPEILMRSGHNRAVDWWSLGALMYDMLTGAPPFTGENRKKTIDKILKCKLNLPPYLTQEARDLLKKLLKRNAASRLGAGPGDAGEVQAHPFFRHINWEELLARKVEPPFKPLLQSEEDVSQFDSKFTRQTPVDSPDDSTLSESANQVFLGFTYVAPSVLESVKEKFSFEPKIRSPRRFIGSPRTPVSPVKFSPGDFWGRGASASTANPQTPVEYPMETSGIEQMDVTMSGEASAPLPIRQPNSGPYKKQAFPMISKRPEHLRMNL
CYP2D6, sequence (P10635 whole entry): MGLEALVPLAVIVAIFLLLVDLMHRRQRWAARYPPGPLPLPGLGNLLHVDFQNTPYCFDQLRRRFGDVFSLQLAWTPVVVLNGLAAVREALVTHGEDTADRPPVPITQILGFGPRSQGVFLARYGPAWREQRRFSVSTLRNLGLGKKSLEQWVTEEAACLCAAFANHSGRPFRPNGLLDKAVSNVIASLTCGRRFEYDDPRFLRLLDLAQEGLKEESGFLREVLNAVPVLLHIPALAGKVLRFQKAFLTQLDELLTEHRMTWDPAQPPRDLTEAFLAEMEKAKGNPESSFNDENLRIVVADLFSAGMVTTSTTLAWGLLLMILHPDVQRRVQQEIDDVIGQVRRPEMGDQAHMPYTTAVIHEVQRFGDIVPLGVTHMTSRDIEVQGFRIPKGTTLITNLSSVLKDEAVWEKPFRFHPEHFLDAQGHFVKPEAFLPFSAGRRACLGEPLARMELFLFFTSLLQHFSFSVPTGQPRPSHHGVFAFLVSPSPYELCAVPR
CYP2C9, sequence (P11712 whole entry): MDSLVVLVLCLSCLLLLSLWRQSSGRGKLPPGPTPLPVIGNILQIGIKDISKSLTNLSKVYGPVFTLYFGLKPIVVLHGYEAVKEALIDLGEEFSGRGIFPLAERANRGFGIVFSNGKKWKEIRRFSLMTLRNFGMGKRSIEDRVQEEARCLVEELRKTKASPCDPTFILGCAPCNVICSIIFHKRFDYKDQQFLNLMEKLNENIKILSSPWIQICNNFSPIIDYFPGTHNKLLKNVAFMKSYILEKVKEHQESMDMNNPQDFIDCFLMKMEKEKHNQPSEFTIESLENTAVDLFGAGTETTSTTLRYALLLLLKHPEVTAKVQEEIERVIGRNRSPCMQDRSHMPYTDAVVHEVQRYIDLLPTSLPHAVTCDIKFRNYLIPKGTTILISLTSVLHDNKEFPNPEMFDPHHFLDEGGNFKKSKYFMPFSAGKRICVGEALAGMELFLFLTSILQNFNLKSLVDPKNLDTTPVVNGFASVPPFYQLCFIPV

In data set [1], `O=C(Nc1ccc(-c2cn[nH]c2)cc1F)C1COc2ccccc2O1` (stereo not drawn) yielded an IC50 of 0.179 µM.

For `COc1ccc2c(c1)CC(C(=O)Nc1cc(F)c(-c3cn[nH]c3)c(F)c1)CO2` (stereo not drawn), the half-life is 28.2 min in data set [2], 23 min in [8] and 17 min in [9]. Besides, in data set [3], the Vd stood at 0.7 L/kg. Further, the clearance in data set [4] came to 1.68 L/h/kg. Besides, it took 0.0567 µM to reach half-maximal inhibition in [1] (IC50). The same compound showed an AUC at 8 h in data set [5] of 1600 nM·h. The same compound displayed a peak concentration (Cmax) in [6] of 0.67 µM. Besides, the bioavailability in [7] was 25%. Moreover, the inhibition at 10 µM against CYP1A2 was 42%; against CYP2C9, 63%; against CYP2D6, 40%; against CYP3A4, 38%.

`O=C(Nc1cc(F)c(-c2cn[nH]c2)c(F)c1)C1COc2ccccc2C1` (stereo not drawn): the Vd in data set [3] came out at 0.8 L/kg. The compound also had an AUC at 8 h in [5] of 1500 nM·h. The Cmax in data set [6] worked out at 0.6 µM. Besides, the bioavailability in [7] stood at 23%.

A word on the IC50: it is the concentration at which inhibition is half-maximal. Higher therefore signals a need for much substance. In general, half-life refers to how long it takes for the measured level to halve. The term Vd denotes a proportionality between amount in the body and measured concentration, not a real space. Low readings indicate confinement near the circulation, high ones extensive tissue distribution. As a reminder, the clearance is a measure of how efficiently the substance is removed, as volume per time. A lower clearance goes with inefficient removal. In general, AUC refers to concentration integrated over time. Read a high AUC as more exposure. In general, Cmax refers to the maximum level reached in the sampled fluid or tissue. A word on the bioavailability: it is the share of a dose that reaches the circulation, judged against a reference dose that is usually intravenous. Higher therefore signals good availability. The inhibition is the share of the control response that was lost under treatment. Higher therefore signals a strong effect.
